In the EternaBench riboswitch data:

Tested on: MS2 coat protein
Assay: apparent Kd, MS2 coat protein; higher = weaker binding; RNA-MaP array; FMN 200 µM where present
Outline: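 Apparent Kd: the median of filtered binding-curve fits from single clusters. Designs were transcribed on Illumina sequencing-chip clusters by stalled E. coli RNA polymerase and titrated with SNAP-549-labelled MS2 coat protein from 0.7 or 1.5 nM, doubling to 3 µM, in 100 mM Tris-HCl pH 7.5, 80 mM KCl, 4 mM MgCl2, BSA, DTT, yeast tRNA and Tween-20. Each series ran without and then with constant ligand, and green signal was normalised to red-channel RNA signal and control-cluster median Fmax.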

[1] = designed as: OFF switch for flavin mononucleotide, no ligand
[2] = ligand present: flavin mononucleotide, designed as: OFF switch for flavin mononucleotide
[3] = designed as: ON switch for flavin mononucleotide, no ligand
[4] = ligand present: flavin mononucleotide, designed as: ON switch for flavin mononucleotide

Sequence | apparent Kd [1] [nM] | apparent Kd [2] [nM] | apparent Kd [3] [nM] | apparent Kd [4] [nM]
AGGAGUACAGGAUAUACAUGAGGAUCACCCAUGUGAGAAUUAAGUGGCGUACCACAAAGUAGAAGGGUACUCCA | 50.5 | 198 | – | –
AAGAAGCACGCAGGAUAUCUCACCCAUGUAAGAAGAGAAGGGCGACAUGAGGAUCACCCAUGUCAACAUGAGGAUCACCCAUGU | 62.2 | 87.8 | – | –
UGCUAGAACCUAGGAUAUCCUAGGUUGGUGGUGCUUGGUGACCGGACAUGAGGAUCACCCAUGUAGGAGAAGGAGGUUGCUAAG | 37.8 | 41.2 | – | –
UCAGUAGAGUCAGGAUAUACCGAAAAGAAUCCUCACAUGAGGAUCACCCAUGUAGAAGGGACUCUACUGUAAGUCGGAAACGAC | 91.8 | 868 | – | –
CGUGUCAUCGAGAAGGCCUCAACAUGAGGAUCACCCAUGUUGUAAUAUGGGAGGAUAUCGAUGAUACAGCUACGUUUCGUAGCA | – | – | 21.1 | 6.03
UUCCGGCGUGUAGGAUAUGGAUCCGAUUAGGAUCCAGAAGGACAUGAGGAUCACCCAUGUACAUGUAAACAGUCAUCACCGGAC | 9.63 | 87.3 | – | –
UGUCGGAGCAGAGGAUAUUACAUGAGGAUCACCCAUGUAUGAACCAAUGGCUGGAAACAGCAAUGUAAGAAGGCUGCUCCGACA | 9.69 | 64.5 | – | –
GCUAUAGAUGUAGGAUAUCAUAUAGAAGCUAUGUGAGAAGGACAUGAGGAUCACCCAUGUCAAUGGCUGGAGCGAAGUUAUGGC | 30.4 | 35.2 | – | –
AGGAAACAUGAGGAUCACCCAUGUAAAAGGUGGUUAGGAUAUGCGAUAAUAAAAAUAAUAGCAGAAGGGACAAGAA | – | – | 511 | 432
GGUACUCAAAGAGUACCAAUACGAACAUGAGGAUCACCCAUGUAGGAUAUGCUACUCAAAGAGUAGCAGAAGGAUAUGAUCCAU | 77.2 | 105 | – | –
AACCAGUUGGUAGGAUAUGGUACAGUACCCGUACCAGAAGGACCAACAUGAGGAUCACCCAUGUUGGAAAGUCAACAUUAAUGA | 6.51 | 14 | – | –
GUAGCACAAGUUAACAUGAGGAUCACCCAUGUCAGAAGACAUGAGGAUAUGGAUGUGAAGAUAAUCCAGAAGGCAUAAUGCUAA | – | – | 774 | 131
CUUUUGUGAGGAUAUUAGUAGUAAAUAAAUAAAAUUACUACUGAGAAGGCACAUGAGGAUCACCCAUGUUCCUU | 12.6 | 38 | – | –
UAUAUAAUAAGAGCUGGCUCUAAAACAUGAGGAUCACCCAUGUAGGAUAUCAGCACGAUAAGUGCUGAGAAGGACAACCAGCUC | 16.3 | 17.3 | – | –
UUGGACGUCGUAGGAUAUGUAGGAUACUCCUACAUGAGGAUCACCCAUGUUGACAUGGAGGACGGACAGAAGGACGGUGUCCAU | – | – | 60.5 | 5.72
GAUUAUAAGUAAGGAUAUGUAUAUGAAACAUCUACAGAAGGUACAUGAGGAUCACCCAUGUUCUUGCAGCGUGACUCUGUGAUC | 63.6 | 130 | – | –
AUACAUGAGGAUCACCCAUGUAAUUAAUUAACUAGUAAGAUCUAGGAUAUCAGCUCGAUUAGAGCUGAGAAGGAGAUCACAUGU | – | – | 34.7 | 16.9
UGAAAUCAUGUAGGAUAUGCAUGGCGAAGCUACGCAGAAGGACAUGAGGAUCACCCAUGUUAUAGCUACCCAGCUCGGUGGCAA | 39.6 | 117 | – | –
GCACUGGAUGUAGGAUAUCAGGACGAUAAGUCCUGAGAAGGACAUGAGGAUCACCCAUGUCCUAAAACCAGUGCAUAUAAUAUA | 14.4 | 16.7 | – | –
UAUCGGGUGCGACUCGCAAGAGGGACAGAAGGCCAUCGACAUGAGGAUCACCCAUGUAACGAAAUGGAGGAUAUGUCUGGUCGA | – | – | 27.5 | 5.65
AGGUCGGGAUAAGGGCAUUCGACUCAGGAUAUGGGAGGUUUACAUGAGGAUCACCCAUGUUUCACCCAGAAGGGAGUUCAAACU | – | – | 7.59 | 5.84
AGGAGACAUGAGGAUCACCCAUGUGAGAAGAGGCGAGGAUAUCGAAAAAAAAAAAAAAAACGAGAAGGCGCGAGAA | – | – | 71 | 39.3
UACUUGUUAGGAUAUCUUACAUUUGCAUCAUAGCAACCAUUGGAGAAGGGACAUGAGGAUCACCCAUGUUUGGU | 42.3 | 43.8 | – | –
AAGAGAGCAGGAUAUCGGUUUUGCGACAUGAGGAUCACCCAUGUGAGCCGAGUCCAACGCCGAGAAGGGCUAAAAU | 62.5 | 336 | – | –
UUGUUUCGUCAUUAACAUGAGGAUCACCCAUGUAUCGUCUCAAAGGAUAUAUAUGCUUGUUUGCUAUAGAAGGUUGAUUGUUGU | – | – | 71.2 | 67.2
GCCGCCCGAUCUGGCUUUUGGGCUAGAAGGGCAUAUGUGGUUCAGGACAUGAGGAUCACCCAUGUGCAGGAUAUAGCCCACCGC | 25.1 | 53 | – | –
AAGAAGUCAGGAUAUGCUGCUCGUCACUUGCGUGAUGAGUAGCAGAAGGGACAUGAGGAUCACCCAUGUGGAAG | 111 | 240 | – | –
GAGGCACAUGAGGAUCACCCAUGUGGGUAUAACAUAGGAUAUCACCAACAAAAUACCCGGUGAGAAGGAUGAUGCC | – | – | 217 | 113

Sequence | apparent Kd [1] [nM] | apparent Kd [2] [nM] | apparent Kd [3] [nM] | apparent Kd [4] [nM]
AUGUGGUUCCCGGCCAUCGUGUACGAGGAUAUCCUCGAACAUGAGGAUCACCCAUGUAACGUUGUGGAGAAGGCGUACGCUUGG | – | – | 130 | 7.73
AGGAAACAUGAGGAUCACCCAUGUAAAAGGUGGUUAGGAUAUGCAAAAAGAAAAAGAAAAGCAGAAGGGACAAGAA | – | – | 561 | 635
ACACGGUAUGUAGGAUAUGCAUAGCAUUGCUAUGCAGAAGGACAUGAGGAUCACCCAUGUAUGUAUUCCAUACUAAUCCCGUGA | 5.78 | 5.88 | – | –
GGACGUCUCAUUAACAUGAGGAUCACCCAUGUCGAAAGACAUGAGGAUAUGGAUCCUAAUUGGAUCCAGAAGGCAUGGACGUCC | – | – | 98 | 582
AAAGGUGAUUCAGGAUAUGUGUAGGAGGGCGGCGCAGAAGGGAAUCUAGCCCGACGUCAUACAUGAGGAUCACCCAUGUAUGCC | – | – | 28.7 | 18.5
UGGUACUAGGGAGGAUAUGGGAAGAUACAUGAGGAUCACCCAUGUUUAAGAAUGCCGAGAGGCAACUAGAAGGCCCUAGUAACU | – | – | 461 | 20.2
UUGGAGUUCGUAGGAUAUGUAGGAUAUUCCUACAUGAGGAUCACCCAUGUUUACAUGGAAGAAGGACAGAAGGACGAGCUCCAU | – | – | 1580 | 16.2
GGAUAGGACAGAGGAUAUACGUGCUAGAGAUACUAGCAAAAUAUCCUCACAUGAGGAUCACCCAUGUAGAAGGCUGUCCUAUCG | 18.1 | 79 | – | –
UCCAUGUUAGGAUAUUACAUGCAGGCUGUAACACGCCGGUGUAAGAAGGAACAUGAGGAUCACCCAUGUGUCGU | 68 | 137 | – | –
CAGCGAUAGCUGAACAAUCUAUCUGAGGAUAUCAUGAAUAAACAUGAGGAUCACCCAUGUAAAUAUGAGAAGGCAGAUAGAUUG | – | – | 4.82 | 4.78
GUUCUUCCUGUGAGGAUAUCCAUGUGUCGGUGUGUGGAGAAGGUACAUGAGGAUCACCCAUGUCACCCGCGUUU | 20.8 | 22.2 | – | –
UGGUACUAGGGAGGAUAUGGGAAGAUACAUGAGGAUCACCCAUGUUUAAGAAGGCCGAGAGGCAACUAGAAGGCCCUAGUACCU | – | – | 396 | 16
UAAGAGCGAGGAUAUACGUCGCUGGUCCGGAUGGACGCAUGACAUGAGGAUCACCCAUGUAGAAGGCGCAAAAC | 22.9 | 73.3 | – | –
GCACGGUAUGUAGGAUAUGCAUAGCAUUGCUAUGCAGAAGGACAUGAGGAUCACCCAUGUAUGUAUUCCAUACUAAUCCCGUGC | 5.89 | 5.79 | – | –
CAACUGAGCGUAAAUUACCUGAACAUGAGGAUCACCCAUGUGGAGGAUAUUGACUUAGCAAAACUCGAGAAGGCCACUGGGUAG | 44.6 | 18.5 | – | –
AUGAGUAAAGCAGGAUAUCUAUUGUCUCUGUAACAUGAGGAUCACCCAUGUAGAGAAGGGCUAAGUCUUACUCUUCGGAGUUGA | 14.2 | 13.7 | – | –
UGUUUGCGGCAGGAUAUCCAUCCGCGGUGUGGUGGAGAAGGGCUGACAUGAGGAUCACCCAUGUGCGUCCUGUU | 23.6 | 27.9 | – | –
UGAACAAUGUAGAAGGCCCACAUUUAUAUGUAGGGAGGAUAUACAUGAGGAUCACCCAUGUAAAGAGCAAGAGGAUUUGACAGA | 9.49 | 17.6 | – | –
CCAGAGAUAUGAGGAUAUCGAGUGGAAUACACUCGAGAAGGCAUGUGAAAACAUGAGGAUCACCCAUGUGAUCAAUACUCUGGA | – | – | 176 | 27.7
UAAACAUGAGGAUCACCCAUGUAAAGAUCGGUAGUAGAGAGUGAGGAUAUACUAAAAUUUAUAGAGUAGAAGGCACUGGGUUCU | – | – | 38.4 | 28.6
AAGCUGGUAGGAUAUGCUAGGGCGAUUAAUACGCCGAUAGUACAUGAGGAUCACCCAUGUAGAAGGGCCAGAAA | 23.6 | 17.8 | – | –
AAGUAACAUGAGGAUCACCCAUGUUAGGAUAUCUCGGCCACAGGAUCGCUGUGAAGCCAGAGAAGGAGCGGGUG | 175 | 186 | – | –
UUCGUGCAGCUUUGCUGUACGCGUACAUGAGGAUCACCCAUGUAGGAUAUGGUAGGCAUUGCUUACUAGAAGGAUAGUGUGAUC | 124 | 32.2 | – | –
AAUUUACAGGGAGGAUAUACAUGAGGAUCACCCAUGUAAUCAUAUGAUAUUUUUUUUGUAUGAGUGUAGAAGGCCCAACUACCA | 10.7 | 11 | – | –
AACGGAAUGUAGAAGGGUGACAUGAGGAUCACCCAUGUUCACAUGCGUAUUAAAGUAUGUGAUCCACAGGAUAUACUGUCCGUG | – | – | 957 | 92.8
UGUCGGAGCAGAGGAUAUACAUGAGGAUCACCCAUGUAAUAAAGUGAAGCCUGAAAACAGGCAAUGUAGAAGGCUGCUCCGACA | 11.5 | 85 | – | –
AACGACGGAGGAUAUACACCCUGGGACUCAUCAUCCCUUAGACAUGAGGAUCACCCAUGUAGAAGGCCGGACAC | 34.9 | 154 | – | –
